Data published in ChEMBL document CHEMBL2424567, “Hybrid peptides endomorphin-2/DAMGO: design, synthesis and biological evaluation” (Eur J Med Chem, 2013).
pKi: −log10 of the molar value. Active and inactive are the calls of the source. Non-standard residues stand in square brackets, D forms with d. Residues, ends and D or L forms follow the SMILES beside them. *: point of attachment. NHCH2CH2OH = OCCN*; Sar = CNCC(=O)O

Key:
[1] = tested on: Mus musculus; assay: Antinociceptive effect in icv dosed CD1 mouse assessed as increase in tail-flick latency period by tail flick test; format: functional
Summary of the method: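 Male CD-1 mice (25–30 g) given i.c.v. injection under light isoflurane (2 mm caudal/2 mm lateral of bregma, 3 mm deep, 5 µL), various doses. Radiant infrared heat focused 3–4 cm from tail tip; withdrawal latency with 15 s cut-off. Baseline is the mean of three readings 15 min apart; readings at 5–30 min. Result as %MPE; AD50 with 95% confidence limits by graded dose–response.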

[2] = tested on: Mus musculus; assay: Analgesic activity in icv dosed CD1 mouse assessed as inhibition of heat-induced jumping behaviour after 5 to 30 mins by hot plate method; format: functional
Summary of the method: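 Male CD-1 mice (25–30 g), lightly isoflurane-anaesthetised, injected i.c.v. 2 mm caudal and 2 mm lateral of bregma, 3 mm depth, 5 µL; various doses. Plate held at 55.0 ± 0.1 °C; latency to paw licking or jumping, 60 s cut-off. Baseline is the mean of three readings 15 min apart; readings at 5, 10, 15, 20 and 30 min. Result as %MPE; AD50 with 95% confidence limits by graded dose–response.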

[3] = target: Delta-type opioid receptor (Rattus norvegicus, UniProt P33533); assay: Displacement of [3H]Ile5,6deltorphin-2 from delta opioid receptor in Wistar rat brain membranes by liquid scintillation counting; format: cell membranes, Membrane
Delta-type opioid receptor, sequence (P33533 whole entry): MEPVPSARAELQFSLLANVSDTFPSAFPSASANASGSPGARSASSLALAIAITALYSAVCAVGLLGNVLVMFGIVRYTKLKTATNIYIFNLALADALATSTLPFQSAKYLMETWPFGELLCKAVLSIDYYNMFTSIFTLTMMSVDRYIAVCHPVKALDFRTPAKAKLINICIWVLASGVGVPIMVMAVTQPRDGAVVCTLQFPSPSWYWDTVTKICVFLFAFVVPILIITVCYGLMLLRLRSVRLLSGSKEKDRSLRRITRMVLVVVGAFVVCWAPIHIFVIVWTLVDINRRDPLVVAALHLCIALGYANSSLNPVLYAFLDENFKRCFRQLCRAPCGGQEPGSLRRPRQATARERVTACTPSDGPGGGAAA

[4] = target: Mu-type opioid receptor (Rattus norvegicus, UniProt P33535); assay: Displacement of [3H]DAMGO from mu opioid receptor in Wistar rat brain membranes by liquid scintillation counting; format: cell membranes, Membrane
Mu-type opioid receptor, sequence (P33535 whole entry): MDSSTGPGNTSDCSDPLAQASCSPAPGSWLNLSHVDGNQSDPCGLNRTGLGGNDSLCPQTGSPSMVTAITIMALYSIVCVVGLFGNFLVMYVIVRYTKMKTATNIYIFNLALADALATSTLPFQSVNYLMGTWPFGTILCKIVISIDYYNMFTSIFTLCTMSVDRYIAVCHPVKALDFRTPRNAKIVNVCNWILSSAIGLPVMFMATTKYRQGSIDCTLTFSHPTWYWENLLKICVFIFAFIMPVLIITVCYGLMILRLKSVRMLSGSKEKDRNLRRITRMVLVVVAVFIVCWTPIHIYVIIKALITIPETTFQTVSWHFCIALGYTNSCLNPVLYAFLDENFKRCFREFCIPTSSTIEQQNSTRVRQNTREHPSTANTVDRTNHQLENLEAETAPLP

[5] = species: Rattus norvegicus; assay: Selectivity ratio of Ki for delta opioid receptor in Wistar rat brain membranes to Ki for mu opioid receptor in Wistar rat brain membranes; format: cell membranes; details: Membrane
Summary of the method: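 Washed Wistar rat brain membranes (0.2–0.4 mg/ml protein) incubated 30 min at 25 °C in 50 mM Tris-HCl pH 7.4 with BSA, captopril, bestatin and phosphoramidon (1 µM each). Radioligands were [3H]DAMGO (0.9–1.2 nM, μ) or [3H]Ile5,6-deltorphin-2 (0.8–1.3 nM, δ); competitor at 10^-11–10^-5 M; nonspecific binding with 10 µM naloxone. Filtration and scintillation counting; Ki by Cheng–Prusoff; δ/μ Ki ratio.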

[6] = Half life in human plasma at 100 ug/mL; format: ADME, cell-free
Summary of the method: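 Thawed human plasma spiked with compound in DMSO to 100 µg/mL final, incubated at 37 °C. Samples taken at set times were quenched with 5% ZnSO4/MeOH/ACN (5:3:2), centrifuged, and the supernatant analysed by reversed-phase HPLC-UV (275 or 254 nm). Calibration range 10–100 µg/mL. Three independent experiments.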

Compound | AD50 [1] | AD50 [2] | pKi [3] | pKi [4] | Ratio Ki [5] | half-life at 100 ug/mL [6] [min]
NC(=O)[C@H](Cc1ccccc1)NC(=O)[C@H](Cc1ccccc1)NC(=O)[C@@H]1CCCN1C(=O)[C@@H](N)Cc1ccc(O)cc1 [ENDOMORPHIN 2] | 1.49 nmol | 2.29 nmol |  |  |  | 
CN(C(=O)[C@@H]1CCCN1C(=O)[C@@H](N)Cc1ccc(O)cc1)[C@@H](Cc1ccccc1)C(=O)N[C@@H](Cc1ccccc1)C(=O)NCCO.O=C(O)C(F)(F)F | 3.03 nmol | 9.6 nmol | < 5.00 | 6.81 |  | 
CN(C(=O)[C@H](Cc1ccccc1)NC(=O)[C@@H]1CCCN1C(=O)[C@@H](N)Cc1ccc(O)cc1)[C@@H](Cc1ccccc1)C(=O)NCCO.O=C(O)C(F)(F)F | 5.56 nmol | 9.44 nmol | 5.41 | 6.65 | 17.2 | 
CN(CC(=O)N[C@@H](Cc1ccccc1)C(=O)NCCO)C(=O)[C@@H]1CCCN1C(=O)[C@@H](N)Cc1ccc(O)cc1 (H-YP[Sar]F-NHCH2CH2OH) | inactive | inactive | < 5.00 | < 5.00 |  | 
C[C@@H](NC(=O)[C@@H](N)Cc1ccc(O)cc1)C(=O)NCC(=O)N(C)[C@@H](Cc1ccccc1)C(=O)NCCO [DAMGO] |  |  | < 5.00 |  |  | 
CC[C@H](C)[C@H](NC(=O)[C@H](CCC(=O)O)NC(=O)[C@H](Cc1ccccc1)NC(=O)[C@H](C)NC(=O)[C@@H](N)Cc1ccc(O)cc1)C(=O)N[C@H](C(=O)NCC(N)=O)[C@@H](C)CC |  |  |  | < 5.00 |  | 
N[C@@H](Cc1ccc(O)cc1)C(=O)N1CCC[C@H]1C(=O)N[C@@H](Cc1ccccc1)C(=O)N[C@@H](Cc1ccccc1)C(=O)NCCO.O=C(O)C(F)(F)F | 3.44 nmol | 6.66 nmol | 6.10 | 7.05 | 8.9 | 
CN(C(=O)[C@H](Cc1ccccc1)N(C)C(=O)[C@@H]1CCCN1C(=O)[C@@H](N)Cc1ccc(O)cc1)[C@@H](Cc1ccccc1)C(=O)NCCO.O=C(O)C(F)(F)F | 2.65 nmol | 3.77 nmol | 5.19 | 7.47 | 188 | 40
